SENP1 FRET inh: inhibitors of human SENP1 SUMO protease catalytic domain; hit rate 0.21% among 360,000; inhibition, % at 10 µM; recombinant SENP1 catalytic domain, CyPet-SUMO1-YPet FRET cleavage; Q9P0U3;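 active means inhibition at least 30% at 10 µM, raw YFP signal under a set limit, fluorescence ratio 0.5 to 1.5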;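 further: 0% = enzyme with DMSO and 100% = no enzyme wells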
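Material: hSENP1 catalytic domain, recombinant; medium: Tris pH 8 with BME, BSA, NP40 and catalase; compound: single concentration of 10 µM compound, 0.5% DMSO final; technique: FRET read of cyan and yellow fluorescence; timing: 50 min enzyme reaction, room temperature, light-protected; reagent: SFCypet-SUMO1-SFYpet substrate at 25 nM; control set: no-enzyme low, enzyme-DMSO high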
TPT1 inhibitor: C. albicans TPT1 enzyme inhibition | recombinant caTPT1, FP RNA substrate dephosphorylation | inhibition, % at 5 µM | hit rate 0.81% among 300,000 | AID 1962;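 active means inhibition above the mean of all tested compounds plus 3 SD, set per screening campaign, cut at about 24% in these data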;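 further: plate controls were DMSO alone for no effect and ferristatin control at 100 nM for full effect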
HNF4A DNA FP: change in binding of human HNF4 alpha to DNA; P41235; HNF4a-FITC DNA binding, fluorescence polarization, 1 h; activity change, % at 10 µM; hit rate 0.3% among 360,000; AID 1224865; in the data active means activity change above about 30%, passing the limit was not always enough
CSN deneddyl inh: CSN deneddylation inhibition; Q92905; Purified CSN, SCF-Nedd8-OG deneddylation, fluorescence polarization; inhibition, % at 12.5 µM; hit rate 0.38% among 360,000;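 active means pattern-corrected inhibition above about 35%, with an unprinted fluorescence ratio check between 0.5 and 1.5, limit read from the data, passing the limit was not always enough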;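 further: 0% = enzyme with substrate and 100% = substrate without enzyme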
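Assay system: purified human Csn5 enzyme expressed in HEK293T cells; Input: 0.24 nM Csn5 enzyme, final concentration; Reagent: 10 nM SCFSkp2-Nedd8OG; Compound dosing: 12.5 µM single point; Times: reaction 90 min, room temperature; Technique: fluorescence polarization readout.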
Rpn11 block: inhibitors of human proteasome Rpn11; AID 588493; inhibition, % at 20 µM; O00487; hit rate 0.59% among 360,000; human 26S proteasome, Ub4-pepOG fluorescence polarization; 20S core pre-blocked with epoxomicin;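 active means inhibition at 20 µM, scaled to each plate's controls, above about 33%, limit read from the data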
SENP1 inh conf: confirmation of human SENP1 SUMO protease inhibitors; shares compounds with SENP1 FRET inh; recombinant SENP1, CyPet-SUMO1-YPet FRET cleavage; inhibition, % at 10 µM; hit rate 34% among 520; AID 651678; in the data active means inhibition mostly above about 35%, no sharp cut-off; inactive means mostly below about 32%;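 further: 0% = enzyme with DMSO and 100% = no enzyme control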
SENP1 kin conf: confirmation of human SENP1 SUMO protease inhibitors, kinetic; hit rate 26% among 520; inhibition, % at 10 µM; recombinant SENP1, CyPet-SUMO1-YPet FRET kinetic cleavage; shares compounds with SENP1 FRET inh; in the data active means inhibition mostly above about 32%, no sharp cut-off; inactive means mostly below about 29%;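 further: 0% = DMSO with enzyme and 100% = no enzyme substrate only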
CSN5 deneddyl: Csn5 (human) deneddylation inhibition, single-concentration validation; inhibition, % at 16.6 µM; shares compounds with CSN deneddyl inh; hit rate 62% among 540; Csn5 deneddylation of SCF-Nedd8OG, fluorescence polarization, 90 min; AID 720654; in the data active means inhibition above about 50%;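 further: 0% = DMSO with enzyme and 100% = no enzyme wells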
MMP2 cntr CSN: MMP-2 (human) inhibition, counter-screen for CSN hits | shares compounds with CSN deneddyl inh | recombinant MMP-2, FRET substrate fluorescence, 60 min | inhibition, % at 16.6 µM | hit rate 33% among 540;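 active means corrected plate-normalized z-score of 5 or more, or -5 or less, or inhibition of 15% or more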;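 further: plate controls were DMSO wells with enzyme for no effect and buffer wells lacking MMP-2 for full effect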
Target sequence (P08253 whole entry, looked up): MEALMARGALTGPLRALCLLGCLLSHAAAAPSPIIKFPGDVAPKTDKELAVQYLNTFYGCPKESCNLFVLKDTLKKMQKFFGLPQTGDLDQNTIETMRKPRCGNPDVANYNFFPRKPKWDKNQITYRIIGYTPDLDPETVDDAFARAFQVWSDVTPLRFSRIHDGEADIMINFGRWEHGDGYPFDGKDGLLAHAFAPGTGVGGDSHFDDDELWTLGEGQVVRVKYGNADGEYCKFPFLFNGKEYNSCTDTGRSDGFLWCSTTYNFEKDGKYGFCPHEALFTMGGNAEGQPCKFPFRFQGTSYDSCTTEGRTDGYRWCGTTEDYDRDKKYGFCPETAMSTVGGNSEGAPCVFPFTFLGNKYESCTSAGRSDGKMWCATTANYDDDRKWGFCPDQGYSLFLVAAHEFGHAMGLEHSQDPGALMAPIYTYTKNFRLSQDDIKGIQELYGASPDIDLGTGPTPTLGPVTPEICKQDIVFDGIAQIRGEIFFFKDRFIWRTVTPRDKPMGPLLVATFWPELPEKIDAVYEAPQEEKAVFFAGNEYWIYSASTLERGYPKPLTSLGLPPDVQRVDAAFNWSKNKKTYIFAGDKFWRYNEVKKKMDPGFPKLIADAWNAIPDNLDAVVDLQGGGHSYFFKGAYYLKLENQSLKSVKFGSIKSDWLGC
Thrombin counter: counter-screen for CSN deneddylation inhibitors: bovine thrombin inhibition | shares compounds with CSN deneddyl inh | bovine thrombin cleavage of Ub4-pepOG, fluorescence polarization | hit rate 49% among 540 | inhibition, % at 16.6 µM;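 active means inhibition at or above a set limit, with a fluorescence interference ratio between 0.5 and a set maximum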
HNF4A confirm: change in binding of human HNF4 alpha to DNA, retest | shares compounds with HNF4A DNA FP | hit rate 99% among 210 | AID 1224897 | HNF4A-FITC DNA binding, fluorescence polarization, 1 h | activity change, % at 12.5 µM; call rule not given here
Starred values were filed as active, the others as inactive; x = no result given. This is a sample that favours compounds with a hit; in the whole collection about 1.6% have one here.

SMILES | SENP1 FRET inh | TPT1 inhibitor | HNF4A DNA FP | CSN deneddyl inh | Rpn11 block | CSN5 deneddyl | MMP2 cntr CSN | Thrombin counter | others
Cc1nn(Cc2ccccc2)c(C)c1C(=O)OCC(=O)Nc1ccccc1SCC#N | 48* | 13 | 13 | 12 | 32 | x | x | x | SENP1 inh conf=5;SENP1 kin conf=4
CC1=NN=C(c2ccc(N)cc2)c2cc3c(cc2C1)OCO3 | 43* | -3 | -2 | -2 | -7 | x | x | x | SENP1 inh conf=6;SENP1 kin conf=-3
C[C@H]1CC[C@@H]2[C@@H](C)[C@H]3[C@H](C[C@H]4[C@@H]5CC=C6C[C@@H](O[C@@H]7O[C@H](CO)[C@H](O)[C@H](O[C@@H]8O[C@H](CO)[C@@H](O)[C@H](O)[C@H]8O)[C@H]7O[C@@H]7O[C@@H](C)[C@H](O)[C@@H](O)[C@H]7O)CC[C@]6(C)[C@H]5CC[C@]34C)N2C1 | -79 | 28* | 44* | 16 | x | x | x | x | HNF4A confirm=40*
CCOC(=O)c1c(NS(=O)(=O)c2ccccc2)n(CCCOC)c2nc3ccccc3nc12 | -28 | -2 | 1 | 49* | 4 | 95* | -3 | -1
Cc1nc2c(=O)n(C)c(=O)nc-2n(C)n1 | 49* | -1 | 78* | 63* | 3 | 12 | 10 | -41
CCCCn1c(O)c(/C=C/C=Nc2ccccc2)c(=O)[nH]c1=O | -28 | 141* | 55* | 47* | x | 50 | -11 | 37*
CCOC(=O)C1(CCc2ccccc2)CCN(C(C)CSC)CC1 (stereo not drawn) | -2 | 2 | 1 | -2 | 10 | x | x | x
CC1CN2C(=O)C1(c1ccccc1)C(=O)NC2=S (stereo not drawn) | 0 | x | -2 | -1 | -1 | x | x | x
CC(C)(OOC1(c2ccccc2)NC(=O)c2ccccc21)c1ccccc1 (stereo not drawn) | 4 | x | 3 | -2 | x | x | x | x
C=C1C(=O)O[C@@H]2C[C@@H](C)[C@@H]3C=CC(=O)[C@@]3(C)[C@@H](OC(=O)CC(=O)O[C@H]3[C@@H]4C(=C)C(=O)O[C@@H]4C[C@@H](C)[C@@H]4C=CC(=O)[C@]43C)[C@H]12 | -12 | 5 | -25 | 57* | 95* | x | 1 | 21*
CN1C(=O)/C(=C/C=C/c2ccco2)C(=O)NC1=S | 2 | 23 | 4 | 65* | 149* | 29 | 20* | 50*
NC(=O)c1ccc(N=Cc2c(O)n(Cc3ccco3)c(=O)[nH]c2=O)cc1 | -3 | 16 | -26 | 45* | 20 | 39 | 55* | 1
COc1ccc2c(c1)NP(=S)(c1ccccc1)N2C (stereo not drawn) | 2 | x | 5 | 3 | 5 | x | x | x
C[C@@H]1CN([C@@H](C)CO)C(=O)CCCn2nncc2CO[C@H]1CN(C)C(=O)Oc1cccc2ccccc12 | -2 | x | 1 | -1 | 0 | x | x | x
COc1cc(N2CCOCC2)ccc1/C=C1\C(=O)NC(=O)N(Cc2cccs2)C1=O | -1 | 23 | 1 | 18 | 13 | x | x | x
CC(=O)N(C)C1=Nc2ccc(Cl)cc2C(c2ccccc2)=[N+]([O-])C1 | -2 | x | 4 | -1 | 6 | x | x | x
C[C@H]1[C@@H](OS(=O)(=O)O)C[C@@H]2C[C@H]([C@@H](O)c3cc(=O)[nH]c(=O)[nH]3)NC3=NC[C@H]1N32 | -1 | x | 2 | 2 | 3 | x | x | x
CN1C(=O)/C(=C\c2ccc(N3CCCCCC3)cc2)C(=O)NC1=S | -21 | 7 | 10 | 12 | 27 | x | x | x
COc1ccc(P2(=O)Nc3ccccc3N2)cc1 | 38* | -19 | -2 | 8 | 14 | x | x | x | SENP1 inh conf=94*;SENP1 kin conf=60*
O=C(O)Cn1cc(C=C2C(=O)NC(=O)NC2=O)c2ccccc21 | 1 | 5 | 1 | 7 | -2 | x | x | x
O=C1C(=O)c2ccccc2-c2ccccc21 | 1 | 0 | 3 | 59* | 9 | 0 | -2 | -39

Screening results deposited in PubChem BioAssay by several laboratories.
